Measured values: ChEMBL document CHEMBL1177840, “Trifluoromethyl-promoted homocamptothecins: synthesis and biological activity” (Eur J Med Chem, 2010)
Activity calls are given as the source filed them. No cut-off for these calls is given here.

Columns and labels:
[1] = tested on: A549; test: Cytotoxicity against human A549 cells after 3 days by MTT assay; conditions: A549, 3 days
[2] = tested on: LoVo; test: Cytotoxicity against human LoVo cells after 3 days by MTT assay
[3] = tested on: MDA-MB-435; test: Cytotoxicity against human MDA-MB-435 cells after 3 days by MTT assay; conditions: MDA-MB-435, 3 days
[4] = tested on: Mus musculus; test: Toxicity in C57BL/6 mouse assessed as body weight at 0.5 mg/kg, ip qd for 5 days ( RVb = 19.06 +/- 1.35 g); assay type: organism-based; parameters: dose 0.5 mg/kg, route intraperitoneal; conditions: in vivo, 120 h
[5] = tested on: Lewis lung carcinoma cell line; test: Antitumor activity against mouse LLC transplanted in C57BL/6 mouse assessed as tumor growth inhibition at 0.5 mg/kg, ip qd for 5 days; assay type: functional; conditions: 120 h, route intraperitoneal
Outline: (§1)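 Male C57BL/6 mice (18–20 g) received Lewis lung carcinoma cells subcutaneously in the right axilla. Starting 3 days after implantation, they were dosed i.p. once daily for 5 consecutive days; controls received normal saline. Tumors were excised and weighed on day 14 post-implantation. Growth inhibition was calculated from the average tumor weight of the test group versus the control group.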

[6] = tested on: Lewis lung carcinoma cell line; test: Antitumor activity against mouse LLC transplanted in C57BL/6 mouse assessed as tumor weight at 0.5 mg/kg, ip qd for 5 days (RVb = 1.8 +/- 0.47 g); assay type: functional; conditions: route intraperitoneal
Outline: as §1

[7] = tested on: Mus musculus; test: Toxicity in C57BL/6 mouse at 0.5 mg/kg, ip qd for 5 days; assay type: organism-based; parameters: dose 0.5 mg/kg, route intraperitoneal; conditions: in vivo, 120 h
[8] = target: T1, Topoisomerase I (Bos taurus) (UniProt Q2HPH0); test: Inhibition of calf thymus topoisomerase 1-mediated relaxation of supercoiled pBR322 by agarose gel electrophoresis
T1 sequence (whole entry): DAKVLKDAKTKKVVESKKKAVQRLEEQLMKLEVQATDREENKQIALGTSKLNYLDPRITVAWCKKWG
Outline: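 Reactions incubated 15 min at 37 °C, then stopped with SDS (0.5% final). After loading buffer was added, products were separated on 0.8% agarose in TAE buffer for 40 min at 120 V. Gels were stained with ethidium bromide at room temperature and photographed under UV transillumination.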

| Structure (SMILES) | IC50 [1] [µM] | IC50 [2] [µM] | IC50 [3] [µM] | Activity [4] [g] | inhibition in vivo at 0.5 mg/kg [5] [%] | Activity [6] [g] | Activity [7] | inhibition [8] |
| --- | --- | --- | --- | --- | --- | --- | --- | --- |
| CCC1(O)CC(=O)OCc2c1cc1n(c2=O)Cc2c-1nc1ccc(O)cc1c2C (centres undefined) | 9.89 | 7.09 | 3.39 |  |  |  |  |  |
| CCC1(O)CC(=O)OCc2c1cc1n(c2=O)Cc2c-1nc1cccc(OC)c1c2C (centres undefined) | 10.9 | 5.47 | 7.73 | 19.77 | 23.2 | 1.38 | Non-toxic |  |
| CCC1(O)CC(=O)OCc2c1cc1n(c2=O)Cc2c-1nc1ccc(C(F)(F)F)cc1c2C (centres undefined) | > 225 | > 225 | > 225 |  |  |  |  |  |
| CCC1(O)CC(=O)OCc2c1cc1n(c2=O)Cc2c-1nc1ccccc1c2C (centres undefined) | 0.468 | 1.16 | 3.88 | 18.8 | 41.2 | 1.06 | Non-toxic | Active |
| CCC1(O)CC(=O)OCc2c1cc1n(c2=O)Cc2c-1nc1ccc(OC)cc1c2C (centres undefined) | 3.52 | 1.32 | 2.61 |  |  |  |  |  |
| CCC1(O)CC(=O)OCc2c1cc1n(c2=O)Cc2c-1nc1ccc(Br)cc1c2C (centres undefined) | 29.1 | 2.31 | 30.9 |  |  |  |  |  |
| CCC1(O)CC(=O)OCc2c1cc1n(c2=O)Cc2c-1nc1ccc(Br)cc1c2C(F)(F)F (racemic) | 27.9 | 13.3 | 11 |  |  |  |  |  |
| CCC1(O)CC(=O)OCc2c1cc1n(c2=O)Cc2c-1nc1ccccc1c2C(F)(F)F (racemic) | 0.313 | 1.29 | 2.33 | 19.16 | 45.6 | 0.98 | Non-toxic | Active |
| CCC1(O)CC(=O)OCc2c1cc1n(c2=O)Cc2c-1nc1ccc(C(F)(F)F)cc1c2C(F)(F)F (racemic) | 20.3 | 22.9 | 5.32 |  |  |  |  |  |
| CCC1(O)CC(=O)OCc2c1cc1n(c2=O)Cc2c-1nc1ccc(OC)cc1c2C(F)(F)F (racemic) | 0.832 | 14.6 | 21.4 |  |  |  |  |  |
| CCC1(O)CC(=O)OCc2c1cc1n(c2=O)Cc2c-1nc1ccc(O)cc1c2C(F)(F)F (racemic) | 16.2 | 4.01 | 11.2 |  |  |  |  |  |
| CCC1(O)CC(=O)OCc2c1cc1n(c2=O)Cc2c-1nc1cccc(OC)c1c2C(F)(F)F (racemic) | 5.13 | 3.43 | 2.87 |  |  |  |  |  |
| CC[C@@]1(O)C(=O)OCc2c1cc1n(c2=O)Cc2cc3c(CN(C)C)c(O)ccc3nc2-1 [TOPOTECAN] |  |  |  | 19.24 | 47.5 | 0.94 | Non-toxic |  |
